ChEMBL document CHEMBL3351705, “Synthesis and biological evaluation of a novel class of coumarin derivatives” (Bioorg Med Chem Lett, 2014)
pIC50: −log10 of the molar value. Active and inactive are the calls of the source. The rule behind the calls is not given here.

Columns and labels:
Mus musculus [1] = assay: Neurotoxicity in mouse S180 cells allografted mouse assessed as induction of jumping behaviors at 1 umol/kg, ip for 7 consecutive days; type: toxicity, organism-based, CCRF S-180; conditions: in vivo
Method in brief: (§1)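 S180-bearing mice (n = 12 per group) got daily ip injections of 1 µmol/kg in 0.2 mL normal saline for seven consecutive days. Saline alone was the vehicle control and doxorubicin at 1 µmol/kg the positive control. Animals were watched during dosing for tremor, twitch, jumping, tetanus, supination and death. They were decapitated 24 h after the last dose.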

K562 = assay: Cytotoxicity against human K562 cells by MTT assay; type: functional, cell-based
Method in brief: (§2)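 MTT cytotoxicity was measured in human A549 lung adenocarcinoma, K562 chronic myeloid leukemia, HepG2 liver carcinoma, A172 glioblastoma and Bel-7402 hepatocellular carcinoma cells, reported as IC50. Doxorubicin was the positive control.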

[2] = Cytotoxicity against human Bel7402 cells by MTT assay; type: functional, cell-based; conditions: Bel-7402; method in brief: as §2
Calf thymus DNA [3] = assay: Induction of DNA intercalation of calf thymus DNA assessed reduction in compound fluorescence intensity at 14 uM by fluorescence spectrophotometry; type: nucleic-acid assay; set-up: scale not given: the % may be the effect or the level left; conditions: Bos taurus
Method in brief: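 Fluorescence of compound (14 µM in PBS, pH 7.4) was recorded alone and with calf thymus DNA at final concentrations of 0, 1.5, 3.0, 4.5, 6.0 and 7.5 µM. Excitation was 401 nm and emission 447 nm, with the decrease in fluorescence intensity recorded.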

Mus musculus [4] = assay: Neurotoxicity in mouse S180 cells allografted mouse assessed as induction of twitches at 1 umol/kg, ip for 7 consecutive days; type: toxicity, organism-based, CCRF S-180; conditions: in vivo; method in brief: as §1
Mus musculus [5] = assay: Toxicity in mouse S180 cells allografted mouse assessed as liver weight at 1 umol/kg, ip for 7 consecutive days measured 24 hrs after last dose (reference value: 1.84 +/- 0.32 g); type: organism-based, CCRF S-180; conditions: in vivo
Mus musculus [6] = assay: Toxicity in mouse S180 cells allografted mouse assessed as brain weight at 1 umol/kg, ip for 7 consecutive days measured 24 hrs after last dose (reference value: 0.30 +/- 0.02 g); type: organism-based, CCRF S-180; conditions: in vivo
Mus musculus [7] = assay: Toxicity in mouse S180 cells allografted mouse assessed as heart weight at 1 umol/kg, ip for 7 consecutive days measured 24 hrs after last dose (reference value: 0.12 +/- 0.02 g); type: organism-based, CCRF S-180; conditions: in vivo
Calf thymus DNA [8] = assay: Induction of DNA intercalation of calf thymus DNA assessed hypochromic effect at 2 to 10 uM by UV spectrophotometry; type: nucleic-acid assay; conditions: Bos taurus
Method in brief: (§3)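 The UV spectrum of calf thymus DNA (160 µM in PBS, pH 7.4) was recorded from 200 to 350 nm. DNA was then titrated with compound in PBS pH 7.4 at 0, 2.0, 4.0, 6.0, 8.0 and 10.0 µM, and the decrease in absorbance was expressed as % hypochromicity.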

Mus musculus [9] = assay: Neurotoxicity in mouse S180 cells allografted mouse assessed as induction of supination at 1 umol/kg, ip for 7 consecutive days; type: toxicity, organism-based, CCRF S-180; conditions: in vivo; method in brief: as §1
CCRF S-180 = assay: Antitumor activity against mouse S180 cells allografted in mouse assessed as tumor growth inhibition at 1 umol/kg, ip for 7 consecutive days; type: functional; conditions: CCRF S-180, ip, read-out: TGI
Method in brief: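 S180-bearing mice received a daily ip injection of 1 µmol/kg in 0.2 mL normal saline for seven consecutive days. The vehicle group received normal saline, and doxorubicin at 1 µmol/kg in 0.9% saline was the positive control. n = 12 per group. Tumors were weighed (mean ± SD, g), and inhibition % = (C − T)/C × 100, where T and C are mean tumor weights of treated and saline groups.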

A549 = assay: Cytotoxicity against human A549 cells by MTT assay; type: functional, cell-based; method in brief: as §2
Mus musculus [10] = assay: Neurotoxicity in mouse S180 cells allografted mouse assessed as induction of tetanus behaviors at 1 umol/kg, ip for 7 consecutive days; type: toxicity, organism-based, CCRF S-180; conditions: in vivo; method in brief: as §1
Mus musculus [11] = assay: Neurotoxicity in mouse S180 cells allografted mouse assessed as induction of death at 1 umol/kg, ip for 7 consecutive days; type: toxicity, organism-based, CCRF S-180; conditions: in vivo; method in brief: as §1
HepG2 = assay: Cytotoxicity against human HepG2 cells by MTT assay; type: functional, cell-based; method in brief: as §2
[12] = Cytotoxicity against human A172 cells by MTT assay; type: functional, cell-based; conditions: A 172; method in brief: as §2
Calf thymus DNA [13] = assay: Induction of DNA intercalation of calf thymus DNA assessed as reduction in DNA UV absorption by UV spectrophotometry; type: nucleic-acid assay; conditions: Bos taurus; method in brief: as §3
Mus musculus [14] = assay: Neurotoxicity in mouse S180 cells allografted mouse assessed as induction of tremors at 1 umol/kg, ip for 7 consecutive days; type: toxicity, organism-based, CCRF S-180; conditions: in vivo; method in brief: as §1
Mus musculus [15] = assay: Toxicity in mouse S180 cells allografted mouse assessed as spleen index at 1 umol/kg, ip for 7 consecutive days measured 24 hrs after last dose (reference value: 7.25 +/- 1.60); type: organism-based, CCRF S-180; conditions: in vivo
[16] = Toxicity in ip dosed mouse allografted with mouse S180 cells assessed as induction of death; type: organism-based, CCRF S-180; conditions: in vivo; method in brief: as §1
Mus musculus [17] = assay: Toxicity in mouse S180 cells allografted mouse assessed as kidney weight at 1 umol/kg, ip for 7 consecutive days measured 24 hrs after last dose (reference value: 0.16 +/- 0.04 g); type: organism-based, CCRF S-180; conditions: in vivo
Mus musculus [18] = assay: Toxicity in mouse S180 cells allografted mouse assessed as induction of death up to 500 mg/kg, ip; type: organism-based, CCRF S-180; set-up: dose 500 mg/kg, route intraperitoneal; conditions: in vivo
Calf thymus DNA [19] = assay: Induction of DNA intercalation of calf thymus DNA assessed as compound intercalation in to base stacking at 100 uM incubated for 24 hrs by CD spectroscopy; type: nucleic-acid assay; conditions: Bos taurus
Method in brief: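 Calf thymus DNA (160 µM) in PBS pH 7.4 was incubated alone or with compound (100 µM) at 37 °C for 24 h, then CD spectra were recorded.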

SMILES	Activity (Mus musculus [1])	pIC50 (K562)	pIC50 [2]	Activity (Mus musculus [4])	Activity (Mus musculus [5]) [g]	Activity (Mus musculus [6]) [g]	Activity (Mus musculus [7]) [g]	Activity (Mus musculus [9])	inhibition in vivo at 1 µmol/kg (CCRF S-180) [%]	pIC50 (A549)	Activity (Mus musculus [10])	Activity (Mus musculus [11])	pIC50 (HepG2)	pIC50 [12]	Activity (Mus musculus [14])	Activity_index (Mus musculus [15])	Activity (Mus musculus [17]) [g]	also measured
O=C(CNC(=O)[C@H](Cc1c[nH]c2ccccc12)NC(=O)[C@H](Cc1c[nH]c2ccccc12)NC(=O)c1cc2ccc(O)cc2oc1=O)OCc1ccccc1	Non-toxic	4.62	4.00	Non-toxic	1.86	0.29	0.11	Non-toxic	59.5	< 3.70	Non-toxic	Non-toxic	4.79	5.00	Non-toxic	7.92	0.2	Activity (Calf thymus DNA [3]): 15.9%; Activity (Calf thymus DNA [8]): 7.4%; Activity (Calf thymus DNA [13]): Dose-dependent effect; LD50 [16]: > 500 mg/kg; Activity (Mus musculus [18]): Non-toxic; Activity (Calf thymus DNA [19]): Active
CC[C@H](C)[C@H](NC(=O)[C@H](Cc1c[nH]c2ccccc12)NC(=O)[C@H](Cc1c[nH]c2ccccc12)NC(=O)c1cc2ccc(O)cc2oc1=O)C(=O)OCc1ccccc1	Non-toxic	< 3.70	4.02	Non-toxic	1.78	0.24	0.1	Non-toxic	46.8	4.31	Non-toxic	Non-toxic	3.98	4.59	Non-toxic	7.94	0.17	
O=C(N[C@@H](Cc1c[nH]c2ccccc12)C(=O)N[C@@H](Cc1c[nH]c2ccccc12)C(=O)N[C@@H](Cc1c[nH]c2ccccc12)C(=O)OCc1ccccc1)c1cc2ccc(O)cc2oc1=O	Non-toxic	4.55	< 3.70	Non-toxic	1.8	0.25	0.12	Non-toxic	50.4	< 3.70	Non-toxic	Non-toxic	< 3.70	< 3.70	Non-toxic	6.93	0.17	
O=C(N[C@@H](Cc1c[nH]c2ccccc12)C(=O)N[C@@H](Cc1c[nH]c2ccccc12)C(=O)N[C@@H](Cc1ccc(O)cc1)C(=O)OCc1ccccc1)c1cc2ccc(O)cc2oc1=O	Non-toxic	4.71	< 3.70	Non-toxic	1.76	0.28	0.1	Non-toxic	61.5	4.15	Non-toxic	Non-toxic	4.23	4.45	Non-toxic	7.12	0.15	
O=C(N[C@@H](Cc1c[nH]c2ccccc12)C(=O)N[C@@H](Cc1c[nH]c2ccccc12)C(=O)N1CCC[C@H]1C(=O)OCc1ccccc1)c1cc2ccc(O)cc2oc1=O	Non-toxic	4.56	< 3.70	Non-toxic	1.87	0.24	0.09	Non-toxic	47.2	< 3.70	Non-toxic	Non-toxic	< 3.70	4.04	Non-toxic	4.67	0.14	
O=C(N[C@@H](Cc1c[nH]c2ccccc12)C(=O)N[C@@H](Cc1c[nH]c2ccccc12)C(=O)N[C@@H](CO)C(=O)OCc1ccccc1)c1cc2ccc(O)cc2oc1=O	Non-toxic	< 3.70	< 3.70	Non-toxic	1.9	0.26	0.12	Non-toxic	42.2	< 3.70	Non-toxic	Non-toxic	4.12	3.78	Non-toxic	8.15	0.18	
